Experimental findings from ChEMBL document CHEMBL2034972, “Synthesis, biological evaluation, and structure-activity relationships of N-benzoyl-2-hydroxybenzamides as agents active against P. falciparum (K1 strain), Trypanosomes, and Leishmania” (J Med Chem, 2012) are described below.

The test system of data set [1] is Trypanosoma brucei rhodesiense. Description: Antitrypanosomal activity against trypomastigotes of Trypanosoma brucei rhodesiense […] after 72 hrs by alamar blue assay. The format is functional, organism-based. The settings on record: STIB 900, L6, 72 h. The method in brief:
(§1)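 In vitro screens of parasites and host cells: T. b. rhodesiense STIB900 trypomastigotes, T. cruzi Tulahuen C4 intracellular amastigotes, L. donovani MHOM-ET-67/L82 axenic amastigotes, P. falciparum K1 erythrocytic stage, and L6 rat skeletal myoblasts […] for toxicity. […] Values are means of two independent determinations.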
(In general: Resazurin is reduced to fluorescent resorufin, in cell work by metabolically active cells.)

A further data set relates to Trypanosoma cruzi. The data set is described as follows: Antitrypanosomal activity against intracellular amastigote stage of Trypanosoma cruzi Tulahuen C2C4 infected in rat L6 cells after 96 hrs by spectrophotometric analysis. The class given is functional, organism-based. The following applies: Tulahuen C2C4, L6, 96 h. The method in brief: (§2)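 In vitro screens of parasites and host cells: T. b. rhodesiense STIB900 trypomastigotes, T. cruzi Tulahuen C4 intracellular amastigotes, L. donovani MHOM-ET-67/L82 axenic amastigotes, P. falciparum K1 erythrocytic stage, and L6 rat skeletal myoblasts […] for toxicity. Values are means of two independent determinations.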

Another data set relates to Leishmania donovani. The data set is described as follows: Antileishmanial activity against axenic amastigote stage of Leishmania donovani […] after 72 hrs by alamar blue assay. The settings on record: MHOM/ET/67/L82, L6, 72 h. The class given is functional, organism-based. In a few lines: as §2
In the next data set the test system is Plasmodium falciparum. The data set is described as follows: Antimalarial activity against chloroquine and pyrimethamine-resistant Plasmodium falciparum […] assessed as [3H]-hypoxanthine incorporation after 48 hrs by liquid scintillation counting. The class given is functional, organism-based. The method in brief:
as §1

A further data set deals with L6. The data set is described as follows: Cytotoxicity against rat L6 cells after 72 hrs by alamar blue assay. The class given is cell-based. The settings on record: L6, 72 h. The method in brief: as §1
Data set [2] in a line: Selectivity index, ratio of IC50 for rat L6 cells to IC50 for trypomastigotes of Trypanosoma brucei rhodesiense STIB 900. The class given is toxicity, cell-based. The following applies: read-out: Ratio IC50. The method in brief:
(§3)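 Selectivity index is calculated as the L6 myoblast IC50 divided by the IC50 against the respective parasite. Both IC50s are in µg/mL and are means of two independent determinations.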

Data set [3] can be described thus: Selectivity index, ratio of IC50 for rat L6 cells to IC50 for intracellular amastigote stage of Trypanosoma cruzi Tulahuen C2C4. The format is toxicity, cell-based. The following applies: read-out: Ratio IC50. The method in brief: as §3
A short description of data set [4]: Selectivity index, ratio of IC50 for rat L6 cells to IC50 for axenic amastigote stage of Leishmania donovani MHOM/ET/67/L82. The class given is toxicity, cell-based. The following applies: read-out: Ratio IC50. The method in brief: as §3
The nature of data set [5]: Selectivity index, ratio of IC50 for rat L6 cells to IC50 for chloroquine and pyrimethamine-resistant Plasmodium falciparum K1. The following applies: read-out: Ratio IC50. The format is toxicity, cell-based. In a few lines:
as §3

A short description of data set [6]: Metabolic stability of the compound in human liver microsomes assessed as compound remaining after 60 mins in presence of NADPH. The format is ADME, Microsome. The settings on record: read-out: Stability. On the technique in general: Microsomes from liver hold many membrane-bound enzymes, among them those of drug oxidation.
Data set [7] is described as follows: Metabolic stability of the compound in human liver microsomes assessed as compound remaining after 60 mins. The format is ADME, Microsome. The following applies: read-out: Stability.
In data set [8] the target is Voltage-gated inwardly rectifying potassium channel KCNH2 (Homo sapiens, UniProt Q12809). Description: Inhibition of human Erg at 300 uM.
The target in a further data set is CYP3A4 (Homo sapiens, UniProt P08684). Description: Inhibition of CYP3A4 at 10 uM. The format is ADME.
The target of another data set is CYP2D6 (Homo sapiens, UniProt P10635). The data set is described as follows: Inhibition of CYP2D6 at 10 uM. The class given is ADME.
In another data set the target is CYP2C9 (Homo sapiens, UniProt P11712). Description: Inhibition of CYP2C9 at 10 uM. The format is ADME.
A short description of data set [9]: Aqueous solubility of the compound in phosphate based buffer at pH 4. The format is physicochemical.
The nature of data set [10]: Aqueous solubility of the compound in phosphate based buffer at pH 7.4. The format is physicochemical.
Data set [11] in a line: Plasma protein binding in human. The class given is ADME, cell-free. The following applies: read-out: PPB (converted).
Data set [12] can be described thus: Intrinsic clearance in human liver microsomes assessed per mg of protein. The class given is ADME, Microsome. The following applies: read-out: CLH.

Values after ≈ are worked out from the molar mass of the structure shown. A value given as a limit tells only on which side of the number the result lay.

Usually IC50 stands for the concentration that gives 50% inhibition. In general, inhibition refers to the change of the read-out against control, counted positive when it falls. In general, solubility refers to how much of the substance goes into solution per volume. Read a high solubility as a readily soluble substance.

Sequence of CYP2D6 (P10635 whole entry): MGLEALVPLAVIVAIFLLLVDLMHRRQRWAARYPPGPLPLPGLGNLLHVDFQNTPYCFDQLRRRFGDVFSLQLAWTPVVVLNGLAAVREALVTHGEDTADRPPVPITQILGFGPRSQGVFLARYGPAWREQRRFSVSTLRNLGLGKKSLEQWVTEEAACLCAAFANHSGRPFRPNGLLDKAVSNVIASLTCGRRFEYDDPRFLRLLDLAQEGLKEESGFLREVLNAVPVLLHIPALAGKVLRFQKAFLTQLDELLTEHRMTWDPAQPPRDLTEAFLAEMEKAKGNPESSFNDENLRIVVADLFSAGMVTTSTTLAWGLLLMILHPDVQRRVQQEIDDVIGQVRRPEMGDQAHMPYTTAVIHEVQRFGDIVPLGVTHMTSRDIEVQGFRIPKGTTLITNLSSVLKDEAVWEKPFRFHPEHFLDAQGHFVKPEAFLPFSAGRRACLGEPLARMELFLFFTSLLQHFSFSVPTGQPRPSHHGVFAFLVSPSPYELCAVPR
Sequence of Voltage-gated inwardly rectifying potassium channel KCNH2 (Q12809 whole entry): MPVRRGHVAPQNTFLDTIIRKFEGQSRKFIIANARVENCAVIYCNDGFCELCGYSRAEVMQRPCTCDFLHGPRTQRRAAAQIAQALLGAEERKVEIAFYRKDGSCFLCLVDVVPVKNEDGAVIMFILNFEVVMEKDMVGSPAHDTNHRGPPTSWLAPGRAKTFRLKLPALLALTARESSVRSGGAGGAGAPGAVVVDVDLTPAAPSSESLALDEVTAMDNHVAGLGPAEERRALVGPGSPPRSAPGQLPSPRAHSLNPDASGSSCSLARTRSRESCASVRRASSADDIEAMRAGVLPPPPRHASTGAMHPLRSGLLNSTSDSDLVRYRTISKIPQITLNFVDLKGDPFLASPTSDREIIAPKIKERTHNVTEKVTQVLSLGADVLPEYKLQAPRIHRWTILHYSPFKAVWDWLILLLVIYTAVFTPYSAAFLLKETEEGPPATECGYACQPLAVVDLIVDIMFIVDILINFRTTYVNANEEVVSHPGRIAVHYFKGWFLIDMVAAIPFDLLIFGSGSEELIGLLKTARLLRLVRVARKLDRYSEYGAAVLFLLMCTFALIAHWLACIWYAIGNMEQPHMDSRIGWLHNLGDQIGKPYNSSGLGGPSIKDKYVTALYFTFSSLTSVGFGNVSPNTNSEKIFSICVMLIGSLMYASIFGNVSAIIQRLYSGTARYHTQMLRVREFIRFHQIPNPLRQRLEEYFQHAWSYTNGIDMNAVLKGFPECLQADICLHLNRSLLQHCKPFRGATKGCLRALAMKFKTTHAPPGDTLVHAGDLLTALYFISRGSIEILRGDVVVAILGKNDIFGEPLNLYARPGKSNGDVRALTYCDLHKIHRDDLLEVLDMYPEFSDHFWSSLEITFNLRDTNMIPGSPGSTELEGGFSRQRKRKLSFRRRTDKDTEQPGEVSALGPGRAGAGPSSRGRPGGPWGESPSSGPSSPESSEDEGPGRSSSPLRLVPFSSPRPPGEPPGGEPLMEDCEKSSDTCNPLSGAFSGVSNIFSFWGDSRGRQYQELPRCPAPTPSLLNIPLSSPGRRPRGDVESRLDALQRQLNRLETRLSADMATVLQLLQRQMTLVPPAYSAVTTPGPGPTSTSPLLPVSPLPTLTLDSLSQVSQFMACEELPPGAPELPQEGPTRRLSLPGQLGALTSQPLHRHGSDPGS
Sequence of CYP2C9 (P11712 whole entry): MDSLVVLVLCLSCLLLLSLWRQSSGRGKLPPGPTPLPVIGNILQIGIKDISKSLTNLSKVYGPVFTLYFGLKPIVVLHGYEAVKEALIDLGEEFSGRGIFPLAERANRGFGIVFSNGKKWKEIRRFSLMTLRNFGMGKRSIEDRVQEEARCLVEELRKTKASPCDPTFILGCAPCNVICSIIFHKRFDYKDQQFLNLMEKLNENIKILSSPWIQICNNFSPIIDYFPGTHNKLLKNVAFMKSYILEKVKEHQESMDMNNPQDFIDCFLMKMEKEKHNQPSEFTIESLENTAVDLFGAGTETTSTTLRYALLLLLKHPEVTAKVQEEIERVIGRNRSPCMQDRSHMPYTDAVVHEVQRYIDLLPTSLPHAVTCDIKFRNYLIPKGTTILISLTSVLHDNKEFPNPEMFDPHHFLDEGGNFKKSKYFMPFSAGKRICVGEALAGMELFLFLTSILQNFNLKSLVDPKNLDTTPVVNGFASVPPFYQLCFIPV
Sequence of CYP3A4 (P08684 whole entry): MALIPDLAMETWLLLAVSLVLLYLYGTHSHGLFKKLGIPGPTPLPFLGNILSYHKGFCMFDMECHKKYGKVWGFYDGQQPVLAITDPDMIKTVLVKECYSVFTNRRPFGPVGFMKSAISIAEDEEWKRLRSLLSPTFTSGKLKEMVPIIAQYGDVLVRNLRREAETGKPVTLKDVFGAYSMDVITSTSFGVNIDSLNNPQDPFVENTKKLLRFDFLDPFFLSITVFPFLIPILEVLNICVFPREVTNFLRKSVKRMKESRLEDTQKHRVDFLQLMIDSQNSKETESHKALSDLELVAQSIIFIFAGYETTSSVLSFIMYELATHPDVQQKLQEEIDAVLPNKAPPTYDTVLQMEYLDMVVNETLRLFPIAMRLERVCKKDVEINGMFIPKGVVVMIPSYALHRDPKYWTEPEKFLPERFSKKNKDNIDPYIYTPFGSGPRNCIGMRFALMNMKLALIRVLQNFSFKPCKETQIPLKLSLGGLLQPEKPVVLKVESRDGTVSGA

Consider `CCc1ccc(C(=O)N(C)C(=O)c2ccccc2O)cc1`, for which the IC50 in [1] is greater than 100 µg/mL; with Trypanosoma cruzi, 29 µg/mL (≈ 102 µM); in the data set on Leishmania donovani it was 9.1 µg/mL (≈ 32.1 µM); in the data set with Plasmodium falciparum it was 28 µg/mL (≈ 98.8 µM); with L6, 9.4 µg/mL (≈ 33.2 µM). The selectivity ratio was less than 0.094 in data set [2], 0.33 in data set [3], 1 in data set [4] and 0.33 in [5].

Regarding `CCc1ccc(C(=O)NNC(=O)c2ccccc2O)cc1`, the IC50 was determined as 17 µg/mL (≈ 59.8 µM) in [1]; 2.2 µg/mL (≈ 7.74 µM) with Trypanosoma cruzi; 6.2 µg/mL (≈ 21.8 µM) in the data set with Leishmania donovani; 27 µg/mL (≈ 95 µM) in the data set on Plasmodium falciparum; 4.8 µg/mL (≈ 16.9 µM) in the data set with L6. In addition, the selectivity ratio in [2] came to 0.28; in data set [3], 2.2; in data set [4], 0.77; in data set [5], 0.18.

For the compound `CCc1ccc(C(=O)NC(=S)c2ccccc2O)cc1`, the IC50 was 61 µg/mL (≈ 214 µM) in data set [1]; 10 µg/mL (≈ 35 µM) in the data set with Trypanosoma cruzi; 5.3 µg/mL (≈ 18.6 µM) in the data set with Leishmania donovani; 4.2 µg/mL (≈ 14.7 µM) with Plasmodium falciparum; 17 µg/mL (≈ 59.6 µM) in the data set on L6. The selectivity ratio in data set [2] amounted to 0.28; in [3], 1.7; in [4], 3.3; in [5] it was 4.1.

On to `CCc1ccc(NC(=O)NC(=O)c2ccccc2O)cc1`, for which the IC50 stood at 36 µg/mL (≈ 127 µM) in [1]; 74 µg/mL (≈ 260 µM) in the data set with Trypanosoma cruzi; 100 µg/mL (≈ 352 µM) with Leishmania donovani; 26 µg/mL (≈ 91.4 µM) with Plasmodium falciparum; 70 µg/mL (≈ 246 µM) in the data set with L6. For the same compound, the selectivity ratio is 2 in data set [2], 0.95 in data set [3], 0.7 in data set [4] and 2.8 in data set [5].

For the compound `CCc1ccc(NC(=O)Nc2ccccc2O)cc1`, the IC50 in data set [1] amounted to 18 µg/mL (≈ 70.2 µM); with Trypanosoma cruzi, 7 µg/mL (≈ 27.3 µM); with Leishmania donovani, 3.7 µg/mL (≈ 14.4 µM); in the data set on Plasmodium falciparum it was 2.1 µg/mL (≈ 8.19 µM); with L6 it was 9.6 µg/mL (≈ 37.5 µM). The selectivity ratio in [2] was 0.54; in [3] it was 1.4; in [4], 2.6; in data set [5] it was 4.6.

As for `CCc1ccc(C(=O)n2c(=O)oc3ccccc3c2=O)cc1`, the IC50 in [1] stood at 83 µg/mL (≈ 281 µM); in the data set with Trypanosoma cruzi, 8.8 µg/mL (≈ 29.8 µM); in the data set with Leishmania donovani, 1.9 µg/mL (≈ 6.43 µM); in the data set on Plasmodium falciparum, 6.9 µg/mL (≈ 23.4 µM); in the data set on L6, 26 µg/mL (≈ 88 µM). For the same compound, the selectivity ratio is 0.31 in [2], 3 in [3], 13 in data set [4] and 3.7 in [5].

In the case of `CCc1ccc(C(=O)Nc2cn(C(C)=O)c3ccccc23)cc1`, the IC50 was greater than 50 µg/mL in data set [1]; 28 µg/mL (≈ 91.4 µM) in the data set with Trypanosoma cruzi; greater than 50 µg/mL in the data set on Leishmania donovani; 23 µg/mL (≈ 75.1 µM) with Plasmodium falciparum; 23 µg/mL (≈ 75.1 µM) with L6. For the same compound, the selectivity ratio is less than 0.46 in data set [2], less than 0.81 in data set [3], less than 0.46 in [4] and 1 in data set [5].

Turning to `CCc1ccc(NC(=O)CC(=O)Nc2ccccc2O)cc1`, the IC50 in data set [1] worked out at 35 µg/mL (≈ 117 µM); in the data set with Trypanosoma cruzi, 20 µg/mL (≈ 67 µM); in the data set on Leishmania donovani, 13 µg/mL (≈ 43.6 µM); in the data set with Plasmodium falciparum it was 12 µg/mL (≈ 40.2 µM); in the data set with L6, 16 µg/mL (≈ 53.6 µM). Further, the selectivity ratio in data set [2] came to 0.44; in [3], 0.76; in [4], 1.2; in [5] it was 1.3.

`CCc1ccc(C(=O)NC(=O)c2ccccc2O)cc1`: the results for the remaining at 1 h in data set [6] and in [7] were 0.5% and 53%, respectively. Moreover, the “inhibition (INH)” value in data set [8] was “Not Active”. The inhibition at 10 µM against CYP3A4, against CYP2D6 and against CYP2C9 was 71% throughout. Also, the solubility in [9] was found to be 2.76 µM (≈ 0.743 µg/mL); in data set [10], 50.8 µM (≈ 13.7 µg/mL). Also, in data set [11], the fraction unbound is 0.001. Besides, the microsomal CLint in [12] was found to be 282 µL/min/mg. In addition, the IC50 in data set [1] turned out to be 81 µg/mL (≈ 301 µM); with Trypanosoma cruzi, 4.8 µg/mL (≈ 17.8 µM); in the data set with Leishmania donovani it was 7.4 µg/mL (≈ 27.5 µM); with Plasmodium falciparum, 5.6 µg/mL (≈ 20.8 µM); in the data set with L6, 70 µg/mL (≈ 260 µM).

Consider `OC(Cn1cncn1)(Cn1cncn1)c1ccc(F)cc1F` [FLUCONAZOLE], for which the fraction unbound in data set [11] was 0.763.
